Laboratory results published in PubChem BioAssay.
Unmarked numbers belong to inactive results. Records with an inconclusive call do not appear. Calls of active or inactive are those of the source.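 The calls were made as follows, unless noted: active = growth inhibition above 25% in both replicates, a cutoff set 3 SD above the mean; inconclusive = above 25% in only one replicate; inactive = the rest.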

What was measured:
[1] = S. cerevisiae growth inhibition in permissive medium (OD615), pilot counter-assay for S. cerevisiae lifespan shortening project, permissive growth control (AID 705); details: OD615, 24 h, at 10 µM, active compounds read high
In short: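 assay system = Saccharomyces cerevisiae strain carrying genetically modified DeaD replicative-lifespan system | medium = SC raffinose/galactose permissive medium | dosing = 10 µM single dose, 0.25% DMSO | schedule = 24 h compound exposure at 30 °C after 4 h pre-growth | measured by = OD at 615 nm | read-out basis = growth inhibition from lowered OD615 after 24 h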

[2] = S. cerevisiae growth inhibition in restrictive medium, OD615, pilot screen, restrictive growth control, yeast lifespan reduction project (AID 706;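 active = growth inhibition above a set limit, 3 SD over mean compound inhibition, in both replicates, cut at about 43% in these data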;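 also: modified DeaD lifespan yeast strain shifted to restrictive glucose medium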); details: OD615, 48 h, at 10 µM, active compounds read high
In short: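 Buffer or medium: CSMM-D glucose medium. Material: genetically modified Saccharomyces cerevisiae, DeaD replicative lifespan assay strain. Times: 48 h compound exposure at 30 °C. Measured by: optical density at 615 nm.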

[3] = doxorubicin toxicity protection in MRP-1 cells – H69AR cells, CellTiter-Glo, duplicate, MRP-1 activator project, pilot screen (AID 807;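 active = viability increase at or above a cutoff of the median across tested compounds plus 3 SD, cut at about 8.5% in these data, passing the limit was not always enough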;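 also: compound pretreatment 18-22 h then 72 h combined with doxorubicin; 0% = doxorubicin alone and 100% = vehicle without doxorubicin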); details: H69AR viability with doxorubicin, CellTiter-Glo luminescence; at 10 µM; active compounds read high
[4] = viability of HCT116 without oncogenic beta-catenin – human colon tumor cells, pilot screen (AID 823;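 active = cell viability at or below a set limit in both duplicate runs, the limit being the all-compound median minus 4 SD, cut at about 23% in these data, passing the limit was not always enough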;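 also: 0% = wells killed by 20 µM Hyamine and 100% = untreated DMSO cell wells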); details: HCT116 beta-catenin knockout viability, CellTiter-Glo, 60 h; at 10 µM; active compounds read low
[5] = viability of PTEN-null HCT116 cells – cell-based, HCT116 clonal line, CellTiter-Glo, pilot screen (AID 824;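 active = viability at or below 27.92% in each of two runs, the all-compound median minus 4 SD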;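 also: 0% = 20 µM Hyamine control and 100% = vehicle cell control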); details: HCT116 PTEN-deleted viability, 60 h, at 10 µM, active compounds read low
[6] = RAM pathway blockade in budding yeast – dse1pr::URA3 reporter, 5-FOA selection, pilot screen (AID 869;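 active = inhibition over a set limit, the all-compound mean plus 3 SD, in both replicate runs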;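 also: 0% = DMSO wells with no growth and 100% = 10 µM 1-NA-PP1 with full growth; RAM network block rescues cells from 5-FOA so hits raise OD615 growth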); details: S. cerevisiae dse1pr::URA3 5-FOA growth, OD615, 2 d; at 10 µM; active compounds read high; strain carries analog-sensitive mutant Cbk1 kinase
[7] = RAM signaling pathway blockade in yeast – S. cerevisiae, Pdr1DBD-CYC8 efflux-inhibited sensitized strain, primary screen (AID 1298;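 active = RAM network inhibition above 8.4% in each of two replicates, 3 SD over the compound average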;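 also: 0% = DMSO untreated cells without growth and 100% = 10 µM 1-NA-PP1 full growth; higher means more yeast growth rescued from 5-FOA killing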); details: S. cerevisiae cbk1-as DSE1-URA3 strain, 5-FOA growth OD615, 2 d; at 50 µM; active compounds read high

| Structure (SMILES) | growth inhibition [1] | growth inhibition [2] | viability increase [3] | viability [4] | viability [5] | inhibition [6] | RAM network inhibition [7] |
| --- | --- | --- | --- | --- | --- | --- | --- |
| CC1=C(C(=O)OC(C)C)C(c2cccnc2)n2ncnc2N1 (stereo unspecified) | -6.7% | -11% | 0.27% | 101% | 100% | 0.07% | 5.02% |
| O=C(CC1Oc2ccccc2NC1=O)NC1CC1 (stereo unspecified) | -1.45% | -2.85% | 0.91% | 108% | 93.5% | 3.03% | -0.05% |
| C=CCn1c(SCCN2CCCCC2)nc2c1c(=O)[nH]c(=O)n2C | -3.65% | 6.96% | -1.07% | 109% | 99.8% | 1.17% | 1.65% |
| CCn1c(=O)c2cc(C(=O)N3CCOCC3)sc2c2ccccc21 | -8.55% | -14.5% | -3.34% | 102% | 87.3% | 0.84% | 2.72% |
| CCC(O)CNc1nc(SC)nc2sc3c(c12)CCN(C)C3 (stereo unspecified) | -7.7% | -14.2% | -3.74% | 99.2% | 91.2% | 2.08% | 0.46% |
| O=C1c2ccccc2C(=O)N1CCCCN(C(=O)c1ccco1)c1ccc(Cl)cc1 | -1.78% | -17.5% | -2.82% | 102% | 91.1% | 2.79% | 5.33% |
| O=C(O)Cc1ccc(NC(=O)C2CCCCC2C(=O)O)cc1 (stereo unspecified) | -15% | -6.54% | 0.06% | 95.5% | 103% | 0.385% | 2.44% |
| NC(=O)C1CCN(c2ncnc3c2c(-c2ccccc2)cn3-c2ccccc2)CC1 | -2.17% | 8.02% | -4.62% | 81.3% | 81.9% | -0.35% | 3.9% |
| COc1ccc(CCNC(=O)CN(c2ccccc2OC)S(C)(=O)=O)cc1OC | -2.94% | 9.29% | -1.9% | 106% | 96.8% | 1.04% | 1.38% |
| Cc1cc(C2N=C(N)Nc3nc4ccccc4n32)c(C)n1-c1ccccc1Cl (stereo unspecified) | -0.255% | -33.7% | -4.14% | 9.19% (active) | 16.7% (active) | 2.92% | 3.79% |
| Cc1c(C(=O)Nc2ccncc2)sc2nc(-c3ccccc3)cn12 | 0.39% | 9.21% | 2.2% | 89.2% | 89.2% | 0.99% | -1.99% |
| O=C(NCCN1C(=O)C2C3C=CC(C3)C2C1=O)NCc1ccccc1 (stereo unspecified) | -14.8% | 3.81% | -0.69% | 102% | 99.8% | 1.61% | 1.83% |
| COc1ccc(O)c(-c2[nH]ncc2C(=O)c2ccccc2C)c1 | -7.88% | -5.12% | -0.59% | 100% | 98.5% | -0.045% | -0.67% |
| COc1ccc(NC(=O)Nc2c(C)n(C)n(-c3ccccc3)c2=O)cc1 | 1.73% | 2.85% | -2.06% | 103% | 97.9% | 0.655% | 1.34% |
| CCOC(=O)N1CCN(C(=O)CSc2nc3c([nH]c4ccccc43)c(=O)n2C)CC1 | 1.46% | -8.89% | -4.86% | 91.1% | 82.2% | 2.34% | 3.41% |
| CCOc1ccc(NC2CCN(C(C)=O)CC2)cc1 | -12.8% | -7.46% | 0.27% | 95.2% | 97% | 0.625% | 6.44% |
| O=c1[nH]c(=S)[nH]nc1Cc1ccccc1 | -10% | 13.4% | -0.79% | 101% | 98.2% | 0.12% | 6.46% |
| O=C(O)c1cc2nc(C3CC3)cc(C(F)(F)F)n2n1 | -2.34% | -2.47% | 0.62% | 102% | 90.1% | 1.67% | -2.13% |
| Cc1ccc(C(=O)c2ccccc2C(=O)O)c(O)c1 | -15.6% | -4.92% | 0.69% | 94.8% | 106% | 0.835% | 5.69% |
| COc1ccc(CNC(=O)c2cc(C3CC3)on2)cc1 | -3.07% | 6.49% | -1.95% | 94.3% | 95.5% | -0.84% | -2.3% |
| O=C(NCCCNC(=O)c1cccs1)c1cccs1 | 3.77% | -0.395% | 0% | 96.6% | 108% | 1.09% | 5.26% |
| Cc1csc2nc(CNC(=O)C3CCCCC3)cn12 | -16.4% | -13.2% | -3.04% | 105% | 97.2% | 0.93% | 0.53% |
| CCOC(=O)C1CCN(C(=O)c2ccc(Cl)c(NC3=NC4CS(=O)(=O)CC4S3)c2)CC1 (stereo unspecified) | -13.6% | -14.5% | -0.09% | 107% | 89.4% | 1.65% | -0.37% |
| Cc1ccc(Sc2oc(/C=N/n3cnnc3)cc2Br)cc1 | 0.63% | 4.41% | -7% | 6.77% (active) | 6.87% (active) | 1.4% | 3.27% |

| Structure (SMILES) | growth inhibition [1] | growth inhibition [2] | viability increase [3] | viability [4] | viability [5] | inhibition [6] | RAM network inhibition [7] |
| --- | --- | --- | --- | --- | --- | --- | --- |
| O=C(NCCc1ccccc1)c1ccc(Br)o1 | -7.62% | 1.48% | 0.4% | 104% | 103% | 0.77% | 1.44% |
| COc1ccc(C(=O)Nc2ccc3oc(-c4cccc(F)c4)nc3c2)cc1OC | -9.88% | -5.71% | -2.46% | 95.1% | 90.3% | 3.53% | 3.33% |
| CC(NC(=O)c1cccnc1)C(c1cccs1)N1CCN(C)CC1 (stereo unspecified) | -4.91% | 5.15% | 0.3% | 98.2% | 95% | 0.955% | 4.79% |
| COc1cc(NC(=O)c2cc(-c3cccc(O)c3)on2)cc(OC)c1OC | -13.9% | 3.45% | -6.05% | 89.8% | 75.3% | 4.79% | 6.05% |
| Cc1cc(N2CCC(N(C)C3CCCC3)CC2)nc2cc(O)ccc12 | -8.33% | -9.98% | -7.96% | 53.9% | 53.7% | 2.4% | 2.21% |
| COc1ccc(-n2nc3c(c2NC(=O)C24CC5CC(CC(C5)C2)C4)CS(=O)C3)cc1 (stereo unspecified) | 1.36% | 9.3% | -0.78% | 97.2% | 93.5% | -0.08% | -1.31% |
| COc1cc(SC)ccc1C(=O)Nc1ccc2c(c1)CCN2S(C)(=O)=O | -4.62% | -7.36% | 0.15% | 100% | 94.2% | 3.22% | 4.39% |
| O=C(NCCCN1CCN(c2ccccc2F)CC1)C1CCC(=O)N1C1CCCC1 (stereo unspecified) | -13% | -1.25% | -2.46% | 102% | 93.6% | 1.08% | 5.85% |
| O=C1CN(C(=O)COC(=O)C2CC(=O)N(Cc3ccco3)C2)c2ccccc2N1 (stereo unspecified) | -12% | -16.7% | -2.08% | 102% | 104% | 1.06% | 4.09% |
| COc1cc(NC(=O)c2c(-c3ccccc3Cl)noc2C)c2ncccc2c1 | -15.8% | -18.1% | -0.47% | 60.2% | 64.3% | 2.6% | 7.52% |
| CC(CCc1ccccc1)NC(=O)C1CCN(C(=O)c2sccc2-n2cccc2)CC1 (stereo unspecified) | -4.79% | 0.295% | 2.68% | 93.8% | 89.3% | 1.75% | 2.14% |
| O=C(NCc1cn2ccccc2n1)c1ccc(Br)o1 | -7.75% | -0.96% | -1.31% | 96.5% | 92.3% | 2.42% | 3.98% |
| CCOC(=O)C1CCCN(C(=O)c2cn(C)c3ccc(S(=O)(=O)N(C)C)cc3c2=O)C1 (stereo unspecified) | -5.1% | -1.87% | 0.59% | 97.8% | 105% | 0.48% | 6.85% |
| O=C(CSc1n[nH]c(-c2ccccc2)n1)c1ccccc1 | -0.485% | 16.9% | -0.56% | 95.8% | 95.5% | 1.01% | 2.45% |
| O=C(c1ccc(CS(=O)(=O)c2ccccc2)o1)N1CCN(c2ncccn2)CC1 | 2.63% | -5.3% | -4.07% | 104% | 102% | 0.185% | 2.87% |
| O=C(NCCCNC(=O)c1ccco1)c1ccco1 | -0.405% | 0.005% | -2.35% | 99.9% | 107% | -0.525% | 0.16% |
| CCOC(=O)C1=C(C)N(C)C(C)=C(C(=O)OCC)C1c1ccccn1 | -13.2% | -14.6% | -0.35% | 96.2% | 91.6% | 1.98% | 0.62% |
| CCn1c(SCc2nc(-c3ccccc3)no2)nc2ccccc21 | -12% | 8.5% | 1.73% | 93.1% | 92.3% | 0.38% | 1.2% |
| CCCCCn1c(SCC(=O)OC)nc2c1c(=O)[nH]c(=O)n2C | -16.6% | -10.6% | -0.86% | 103% | 102% | 1.29% | 0.79% |
| CCP(=O)(c1ccccc1)C(C)(C)O (stereo unspecified) | 6.37% | -8.84% | -2.44% | 104% | 93.9% | 1.48% | -0.68% |
| COc1cccc(C2NC(=O)NC(O)(C(F)(F)F)C2C(=O)c2cccnc2)c1OC (stereo unspecified) | 2.02% | -2.12% | 0.64% | 109% | 98.9% | 1.14% | 0.92% |
| O=S(=O)(c1ccc(Oc2ccc(S(=O)(=O)N3CCOCC3)cc2)cc1)N1CCOCC1 | -21.5% | -21.2% | -1.32% | 82.7% | 87.6% | 4.01% | 4.04% |
| CC(C)=CC1C(C(=O)Nc2ccc(Br)cn2)C1(C)C (stereo unspecified) | -14.6% | -19.1% | -0.01% | 60.7% | 63.2% | 3.15% | 4.66% |
| COc1ccccc1NC(=O)Nc1ccc(Br)cn1 | -10.3% | -15.5% | -2.09% | 92.6% | 87.7% | 2.98% | 8.69% |
